Compounds with a hit are over-represented: about 3.1% of the library has one in this group of screens.
VIM-2 inh: inhibitors of Pseudomonas aeruginosa VIM-2 metallo-beta-lactamase. purified VIM-2, nitrocefin hydrolysis, epi-absorbance fluorescence. inhibition, % at 5.6 µM. 290,000 compounds, 0.89% hits. AID 1527;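 active means inhibition above the mean of all tested compounds plus 3 SD, cutoff set per screening run, cut at about 7.5% in these data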;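 further: red hydrolysis product quenches plate fluorescence so inhibitors raise well fluorescence; 0% = enzyme with DMSO and 100% = DMSO without enzyme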
UBC9 SUMO inh: SUMOylation inhibition. HTRF SUMOylation assay, SAE1/SAE2 + UBC9, in vitro. 290,000 compounds, 0.36% hits. P63279. inhibition, % at 35 µM; in the data active means inhibition above about 50%, passing the limit was not always enough
Target sequence (P63279 whole entry, looked up): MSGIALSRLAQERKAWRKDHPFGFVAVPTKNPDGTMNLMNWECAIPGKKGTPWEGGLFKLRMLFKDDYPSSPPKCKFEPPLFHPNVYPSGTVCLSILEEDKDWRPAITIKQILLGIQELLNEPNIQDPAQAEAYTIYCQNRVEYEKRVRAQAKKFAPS
PHOSPHO1 inh: inhibitors of human PHOSPHO1 phosphatase; Q8TCT1; recombinant PHOSPHO1, absorbance phosphatase assay; inhibition, % at 13.3 µM; 290,000 compounds, 1.1% hits; AID 1565; in the data active means inhibition above about 60%
Target sequence (Q8TCT1 whole entry, looked up): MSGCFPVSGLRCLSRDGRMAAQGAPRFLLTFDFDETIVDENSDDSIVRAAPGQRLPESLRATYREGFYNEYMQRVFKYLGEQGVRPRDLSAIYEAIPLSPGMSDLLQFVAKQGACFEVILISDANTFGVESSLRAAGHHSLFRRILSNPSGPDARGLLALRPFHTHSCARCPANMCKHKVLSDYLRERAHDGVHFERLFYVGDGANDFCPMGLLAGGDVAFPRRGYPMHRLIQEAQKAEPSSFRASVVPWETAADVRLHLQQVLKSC
IMP-1 inhibitor: blocks Pseudomonas aeruginosa IMP-1 metallo-beta-lactamase; purified IMP-1, nitrocefin hydrolysis, epi-absorbance fluorescence; inhibition, % at 5.6 µM; 290,000 compounds, 0.45% hits;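 active means inhibition above the mean plus 3 SD of all compounds in the same screening run, cut at about 4.5% in these data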;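 further: 0% = IMP-1 with DMSO and 100% = DMSO wells lacking enzyme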
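System: purified IMP-1 / Input: IMP-1 dispensed at 0.2 nM / Medium: 50 mM HEPES pH 7.1, 50 µM ZnSO4, 0.05% Brij 35 / Timing: 15 min enzyme–compound preincubation, then 25 min nitrocefin reaction, 25 °C / Technique: plate fluorescence quenching by hydrolysis product, ex 480/em 530 nm / Repeats: singlicate testing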
HCV core dimer: blocks dimerization of HCV core protein. 300,000 compounds, 0.33% hits. AID 1899. TR-FRET GST/Flag-core106 dimerization, 1536-well. inhibition, % at 5 µM;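 active means inhibition above the mean of all tested compounds plus 3 SD, set per screening campaign, cut at about 45% in these data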
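Test system: GST/Flag-tagged HCV core106 proteins; Medium: KF-containing HEPES buffer, pH 7.45, DTT, CHAPS, BSA; Times: compound-protein-antibody incubation 4 h at 22.5 °C; Detection: TR-FRET 671 and 617 nm emission; Benchmarks: wells lacking GST-core106 and wells with excess unlabelled core106.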
NS3 helicase inh: inhibitors of Hepatitis C virus NS3 helicase. NS3 helicase DNA unwinding, Cy5 molecular beacon fluorescence. inhibition, % at 10.9 µM. 290,000 compounds, 0.56% hits. AID 1800;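 active means inhibition above the mean of all tested compounds plus 3 SD, set per campaign, cut at about 35% in these data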;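 further: 0% = DMSO wells and 100% = thioflavine S control wells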
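System: HCV NS3 helicase fragment; control set: DMSO and thioflavine S; technique: Cy5 fluorescence at 0 and 60 min, beacon hairpin quenching; reagent: beacon DNA duplex substrate plus ATP; replicates: singlicate; schedule: 1 h reaction at 25 °C, ATP-initiated; medium: MOPS buffer pH 6.5 with MgCl2, DTT, Tween20, BSA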
* marks the source's active call; other numbers are inactive results.

Screening CN(C)S(=O)(=O)c1cccc(COc2ncnc3c(Cl)cc(Cl)cc23)c1 returned VIM-2 inh -1, UBC9 SUMO inh -5, PHOSPHO1 inh -37, IMP-1 inhibitor -1, HCV core dimer 3 and NS3 helicase inh -8.
For Cc1ccc[n+](CC(=O)Nc2ccc(Cl)c([N+](=O)[O-])c2)c1 the results were VIM-2 inh 8.9*, UBC9 SUMO inh 8, PHOSPHO1 inh 19, IMP-1 inhibitor -1, HCV core dimer -15 and NS3 helicase inh 2.
Cc1cc(C)cc(Oc2coc3c(CN(C)C)c(O)ccc3c2=O)c1 was read as VIM-2 inh -3, UBC9 SUMO inh 51*, PHOSPHO1 inh -3, IMP-1 inhibitor -1, HCV core dimer -2 and NS3 helicase inh 7.
`CCOC(=O)CSc1n[nH]c(-c2ccco2)n1` gave VIM-2 inh 2, UBC9 SUMO inh 13, PHOSPHO1 inh -5, IMP-1 inhibitor -3, HCV core dimer 3 and NS3 helicase inh -3.
`O=C(O)Cn1nc2c3c(cccc3c1=O)-c1ccccc1-2` gave VIM-2 inh 7.8*, UBC9 SUMO inh 14, PHOSPHO1 inh 1, IMP-1 inhibitor -4, HCV core dimer -8 and NS3 helicase inh 12.
C=CCN1N=C(c2ccc(NC(=O)c3ccccc3)cc2)CSC1=O was read as VIM-2 inh -6, UBC9 SUMO inh 36, PHOSPHO1 inh 28, IMP-1 inhibitor -1, HCV core dimer 0 and NS3 helicase inh 4.
`S=c1nc(Cc2ccc(Cl)cc2)[nH]c2ccccc12` gave VIM-2 inh -1, UBC9 SUMO inh 2, PHOSPHO1 inh -49, IMP-1 inhibitor -1, HCV core dimer 54* and NS3 helicase inh -2.
Screening CCc1ccccc1-n1c(-c2ccncc2)n[nH]c1=S returned VIM-2 inh 0, UBC9 SUMO inh 15, PHOSPHO1 inh 90*, IMP-1 inhibitor -3, HCV core dimer -5 and NS3 helicase inh 0.
For Nn1c(C2COc3ccccc3O2)n[nH]c1=S (stereo unspecified) the results were VIM-2 inh -4, UBC9 SUMO inh 3, PHOSPHO1 inh 78*, IMP-1 inhibitor -3, HCV core dimer 3 and NS3 helicase inh -1.
Cc1nc(-c2cccc(NC(=O)COc3ccc(Cl)cc3)c2)cs1 was read as VIM-2 inh -3, UBC9 SUMO inh -12, PHOSPHO1 inh 66*, IMP-1 inhibitor -3 and NS3 helicase inh 0.
O=C(NC1CCCCC1)c1sc(=S)n2c1[nH]c(=O)c1ccccc12 was read as VIM-2 inh 0, UBC9 SUMO inh 24, PHOSPHO1 inh 76*, IMP-1 inhibitor -2, HCV core dimer 8 and NS3 helicase inh 9.
For C=CCn1c(N)c(C(=O)OC(C)(C)C)c2nc3ccccc3nc21 the results were VIM-2 inh -2, UBC9 SUMO inh 98*, PHOSPHO1 inh 16, IMP-1 inhibitor -2 and NS3 helicase inh -3.
For COc1cc(/C=C(\NC(=O)c2ccccc2)C(=O)N2CC3CC(C2)c2cccc(=O)n2C3)cc(OC)c1OC (stereo unspecified) the results were VIM-2 inh -2, UBC9 SUMO inh 2, PHOSPHO1 inh 42, IMP-1 inhibitor -4, HCV core dimer 0 and NS3 helicase inh -7.
For N#CC1=C(N)OC2=C(CCC/C2=C/c2ccoc2)C1c1ccoc1 (stereo unspecified) the results were VIM-2 inh 0, UBC9 SUMO inh 33, PHOSPHO1 inh 18, IMP-1 inhibitor 1 and NS3 helicase inh 22.
Cc1ccccc1NC(=O)CSc1nc(N)c(C#N)c(-c2cccs2)c1C#N was read as VIM-2 inh -4, UBC9 SUMO inh -11, PHOSPHO1 inh 17, IMP-1 inhibitor 12*, HCV core dimer 18 and NS3 helicase inh 2.
For C[C@@H]1CCC2[C@](C)(CO)[C@@H](O)CC[C@]2(C)[C@@]12C[C@](CO)(CC(=O)O)CO2 (stereo partly specified) the results were VIM-2 inh -3, UBC9 SUMO inh 12, PHOSPHO1 inh 7, IMP-1 inhibitor -4, HCV core dimer -3 and NS3 helicase inh 15.
Screening COc1ccc(OCCc2nnc(N)s2)cc1 returned VIM-2 inh -3, UBC9 SUMO inh 7, PHOSPHO1 inh 62*, IMP-1 inhibitor 4, HCV core dimer 6 and NS3 helicase inh 2.
Screening CN1CCC(OC(=O)c2ccc(Cl)cc2Cl)CC1 returned VIM-2 inh -1, UBC9 SUMO inh 2, PHOSPHO1 inh 21, IMP-1 inhibitor 0, HCV core dimer -3 and NS3 helicase inh 8.
Screening CCOc1ccc(C(=O)NCC2CCCN2S(=O)(=O)c2cccs2)cc1 (stereo unspecified) returned HCV core dimer 0.
`CCc1cccc(NS(=O)(=O)c2c(C)[nH]c(=O)[nH]c2=O)c1` gave VIM-2 inh -3, UBC9 SUMO inh -6, PHOSPHO1 inh 30, IMP-1 inhibitor -3 and NS3 helicase inh -5.
For COc1ccc([N+](=O)[O-])cc1NCc1ccccc1C the results were VIM-2 inh -2, UBC9 SUMO inh 9, PHOSPHO1 inh 60*, IMP-1 inhibitor -2, HCV core dimer 6 and NS3 helicase inh -15.
`CCCCNC(=O)c1sc(=S)n2c1[nH]c(=O)c1ccccc12` gave VIM-2 inh 0, UBC9 SUMO inh 8, PHOSPHO1 inh 48, IMP-1 inhibitor 0, HCV core dimer -8 and NS3 helicase inh 22.
For CN(/N=C/c1cc(Cl)ccc1O)C1=NS(=O)(=O)c2ccccc21 the results were VIM-2 inh 10*, UBC9 SUMO inh 13, PHOSPHO1 inh 18, IMP-1 inhibitor 0, HCV core dimer 4 and NS3 helicase inh 4.
Cc1nc2ccccn2c1C(=O)OCC#N was read as VIM-2 inh 1, UBC9 SUMO inh 11, PHOSPHO1 inh 20, IMP-1 inhibitor 1, HCV core dimer 0 and NS3 helicase inh -4.
For c1ccc(-c2nc(Sc3ncnc4c3cnn4-c3ccccc3)n[nH]2)cc1 the results were VIM-2 inh -1, UBC9 SUMO inh 11, PHOSPHO1 inh 87*, IMP-1 inhibitor -2, HCV core dimer 0 and NS3 helicase inh 13.
CCOC(=O)C1CCN(C(=O)c2cc3c(=O)n4cccc(C)c4nc3s2)CC1 was read as VIM-2 inh 10*, UBC9 SUMO inh 27, PHOSPHO1 inh 35, IMP-1 inhibitor 0, HCV core dimer -13 and NS3 helicase inh -8.
`CC(C)OC(=O)C[N+](C)(C)CCN1C(=O)C2C(c3ccccc3)C=CC(c3ccccc3)C2C1=O` (stereo unspecified) gave VIM-2 inh 1, UBC9 SUMO inh 15, PHOSPHO1 inh 24, IMP-1 inhibitor 13*, HCV core dimer -5 and NS3 helicase inh -41.

Source: PubChem (several laboratories)
